Experiments:
Cytochrome P450 2B6 = target: T1, Cytochrome P450 2B6 (Homo sapiens, UniProt P20813); test: Inhibition of CYP2B6 in human liver microsomes using isoform-specific probe substrates incubated for 15 to 30 mins by LC-MS/MS analysis; type: ADME
T1 sequence (P20813 whole entry): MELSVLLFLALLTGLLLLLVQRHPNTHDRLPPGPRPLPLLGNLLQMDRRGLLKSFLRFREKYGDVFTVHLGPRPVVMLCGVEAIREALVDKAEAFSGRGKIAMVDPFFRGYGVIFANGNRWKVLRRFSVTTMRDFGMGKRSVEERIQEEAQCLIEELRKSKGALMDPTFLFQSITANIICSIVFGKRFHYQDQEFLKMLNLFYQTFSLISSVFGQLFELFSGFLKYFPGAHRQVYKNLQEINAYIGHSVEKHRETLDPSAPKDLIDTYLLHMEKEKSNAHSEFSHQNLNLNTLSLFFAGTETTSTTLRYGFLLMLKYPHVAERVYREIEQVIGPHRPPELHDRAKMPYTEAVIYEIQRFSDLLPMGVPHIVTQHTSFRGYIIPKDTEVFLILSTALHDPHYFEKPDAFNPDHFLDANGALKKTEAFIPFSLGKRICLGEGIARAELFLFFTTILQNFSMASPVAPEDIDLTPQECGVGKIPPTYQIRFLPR
Outline: (§1)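 Pooled mixed-gender human liver microsomes 0.2 mg/mL in 100 mM potassium phosphate with 2 mM NADPH. Isoform-specific probe substrates near Km. Organic solvent ≤1% final. Incubated 37°C for 15–30 min, quenched with acetonitrile plus internal standard. Probe metabolites measured by LC-MS/MS; percent inhibition versus vehicle, IC50 by variable-slope sigmoid fit.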

Cytochrome P450 1A2 = target: T2, Cytochrome P450 1A2 (Homo sapiens, UniProt P05177); test: Inhibition of CYP1A2 in human liver microsomes using isoform-specific probe substrates incubated for 15 to 30 mins by LC-MS/MS analysis; type: ADME; outline: as §1
T2 sequence (P05177 whole entry): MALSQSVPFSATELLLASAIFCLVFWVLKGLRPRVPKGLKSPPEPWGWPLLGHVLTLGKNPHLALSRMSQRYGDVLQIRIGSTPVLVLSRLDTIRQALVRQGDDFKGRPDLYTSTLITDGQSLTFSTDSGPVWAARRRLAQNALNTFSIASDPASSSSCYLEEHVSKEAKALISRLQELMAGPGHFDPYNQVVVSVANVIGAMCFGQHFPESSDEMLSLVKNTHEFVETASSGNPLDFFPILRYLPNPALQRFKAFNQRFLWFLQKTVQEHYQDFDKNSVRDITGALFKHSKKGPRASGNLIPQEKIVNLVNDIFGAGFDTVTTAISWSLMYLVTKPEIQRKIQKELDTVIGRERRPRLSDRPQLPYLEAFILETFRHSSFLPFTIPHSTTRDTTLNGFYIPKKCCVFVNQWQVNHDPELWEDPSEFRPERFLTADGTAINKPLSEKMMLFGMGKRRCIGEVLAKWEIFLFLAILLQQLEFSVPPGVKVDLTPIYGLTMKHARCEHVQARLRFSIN

## CC(C)CCNC1=CC(=O)c2ccccc2C1=O
Cytochrome P450 2B6
  IC50: 39.3 µM
Cytochrome P450 1A2
  IC50: 5.57 µM
